Published values from different studies.
Compare with care: the assays were run in different laboratories.
Target: Mitogen-activated protein kinase 11 (MAPK11, Homo sapiens, UniProt Q15759)

CNCc1ccc(-c2cc(-c3nc(-c4ccc(S(=O)(=O)C(C)C)cc4)cnc3N)on2)cc1  inhibition (enzyme activity, inhibitor; 0.4 µM): 2%
COc1cccc2c(NCc3ccccc3)nc(-n3c(N)nc4ccccc43)nc12  inhibition (target engagement in cells, inhibitor, chemoproteomics; 20 mM): -9.6%
C[C@@H](c1cccc(C#N)c1)n1cc(Cl)cc(C(N)=O)c1=N  remaining binding (cell-free assay, competition with immobilised ligand; 1 µM): 93%
Oc1cccc(-c2nc(N3CCOCC3)c3oc4ncccc4c3n2)c1  remaining activity (enzyme activity, inhibitor; 10 µM): 100%
Nc1c(C(=O)NCc2ccc(C(=O)NCCCC3CCCCC3)cc2)cnn1-c1ccccc1  remaining binding (binding, competition with immobilised ligand; 1 µM): 3.4%
CCCOc1ccc(OC)c(F)c1C(=O)c1ccc(C(=O)N[C@@H]2CNC[C@H]2NC(=O)c2ccc3[nH]ncc3c2)cc1  remaining activity (enzyme activity, inhibitor; 10 µM): 96%
O=C(NS(=O)(=O)c1ccc(NCC2CCOCC2)c([N+](=O)[O-])c1)c1ccc(N2CCN(Cc3ccc(C(F)(F)F)cc3-c3ccc(Cl)cc3)CC2)cc1Oc1cnc2[nH]ccc2c1  remaining binding (cell-free assay, competition with immobilised ligand; 1 µM): 78%
CC(C)(C)c1nc2c(s1)c1nc(N)ncc1c1ccc(NS(=O)(=O)c3c(F)cccc3F)c(F)c12  remaining activity (enzyme activity, inhibitor, radiometric; 1 µM): 101%
O=C(CSc1nc2nccnc2c(=O)n1CCc1ccccc1)Nc1nccs1  inhibition (enzyme activity, inhibitor; 10 µM): 5%
Nc1cnc(N2CCc3cc(S(=O)(=O)Nc4c(F)cc(Cl)cc4F)cc(N4CCCC4=O)c32)nc1  remaining binding (cell-free assay, competition with immobilised ligand; 1 µM): 100%
CCN(CC)CCNC(=O)c1c(C)[nH]c(/C=C2\C(=O)Nc3ccc(F)cc32)c1C  inhibition (enzyme activity, inhibitor; 0.3 µM): -5%
Cn1c2c(c3ccc(Cl)c(Cl)c31)C(C#N)C1(CCOCC1)NC2=O (stereo not drawn)  ΔTm (thermal stability, DSF; 10 µM): 0.4 °C
COc1ccc2c(O[C@@H]3C[C@H]4C(=O)N[C@]5(C(=O)O)CC5/C=C\CCCCC[C@H](NC(=O)OC5CCCC5)C(=O)N4C3)cc(-c3csc(NC(=O)C(C)C)n3)nc2c1C (stereo partly drawn)  remaining binding (cell-free assay, competition with immobilised ligand; 1 µM): 100%
O=C1NC(=O)c2cc(Nc3ccc(F)cc3)c(Nc3ccc(F)cc3)cc21  remaining signal (cell-free assay; 0.5 µM): 94.6%
Cn1c2c(c3ccc(Cl)c(Cl)c31)C(C#N)C1(CCCCC1)NC2=O (racemic)  ΔTm (thermal stability, DSF; 10 µM): 0.1 °C
CCN(CC)c1ccc(C2=NNC(=O)CC2C)cc1[N+](=O)[O-] (stereo not drawn)  remaining activity (enzyme activity, inhibitor; 10 µM): 97%
O=C(Nc1cnc(Oc2ccc(F)cc2)nc1)N1CCc2ncccc2[C@@H]1c1ccc(F)cc1  remaining binding (cell-free assay, competition with immobilised ligand; 1 µM): 84%
Cn1c2c(c3ccc(Cl)c(Cl)c31)C(C#N)C1(CCN(C(=O)OC(C)(C)C)CC1)NC2=O (racemic)  ΔTm (thermal stability, DSF; 10 µM): -0.8 °C
CCC(=O)N[C@@H]1CC[C@H](C(=O)N(C)c2ccc(-c3nc4ccccc4o3)cc2)C1  remaining binding (cell-free assay, competition with immobilised ligand; 1 µM): 83%
Nc1nc(NC2CCCCC2)sc1C(=O)c1ccccc1  remaining activity (enzyme activity, inhibitor; 10 µM): 22%
Cc1ccc(C(=O)Nc2ccc(CN3CCN(C)CC3)c(C(F)(F)F)c2)cc1C#Cc1cnc2cccnn12  remaining activity (enzyme activity, inhibitor; 23.5 nM): 63%
